IC50 data for 27 compounds are collected here from ChEMBL document CHEMBL3804764, “Synthesis and biological characterization of 3-(imidazol-1-ylmethyl)piperidine sulfonamides as aromatase inhibitors” (Bioorg Med Chem Lett, 2016).

This experiment addresses T1, Aromatase (Homo sapiens, UniProt P11511).
T1 sequence (P11511 whole entry): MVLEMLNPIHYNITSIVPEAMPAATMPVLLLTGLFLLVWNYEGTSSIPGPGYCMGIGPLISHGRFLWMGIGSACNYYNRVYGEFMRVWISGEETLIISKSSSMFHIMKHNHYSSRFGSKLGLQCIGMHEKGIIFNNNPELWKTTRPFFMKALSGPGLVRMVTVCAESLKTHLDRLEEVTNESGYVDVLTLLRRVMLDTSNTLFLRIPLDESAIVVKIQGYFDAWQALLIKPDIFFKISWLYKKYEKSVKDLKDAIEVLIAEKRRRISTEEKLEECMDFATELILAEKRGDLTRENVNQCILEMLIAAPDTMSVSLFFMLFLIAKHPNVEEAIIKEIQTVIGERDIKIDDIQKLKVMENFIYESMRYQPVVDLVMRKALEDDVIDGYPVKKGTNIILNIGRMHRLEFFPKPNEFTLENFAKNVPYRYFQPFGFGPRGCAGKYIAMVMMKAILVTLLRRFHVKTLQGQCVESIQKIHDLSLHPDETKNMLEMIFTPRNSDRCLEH
In words: Inhibition of recombinant human aromatase using 7-methoxy-4-trifluoromethyl coumarin as substrate measured at […] conditions by fluorescence analysis. Summed up: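 Semiautomated high-throughput fluorometric screen with recombinant human aromatase and 7-methoxy-4-trifluoromethyl coumarin (MFC) substrate. Inhibition read as reduced fluorescence from MFC conversion. Blank values subtracted from sample wells to give net signal. Activity normalized to no-inhibitor wells. Duplicate assays. Racemic compounds tested.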

Structures are written as SMILES.

The term IC50 denotes the concentration that gives 50% inhibition. For `O=[N+]([O-])c1ccc(S(=O)(=O)N2CCCC(Cn3ccnc3)C2)cc1C(F)(F)F` (configuration not stated), the IC50 stood at 16 nM.

As for `O=S(=O)(c1ccc(F)c(F)c1)N1CCCC(Cn2ccnc2)C1` (configuration not stated), the IC50 is 43 nM.

For `COc1ccc(S(=O)(=O)N2CCCC(Cn3ccnc3)C2)cc1OC` (configuration not stated), the half-maximal inhibitory concentration (IC50) worked out at 42 nM.

Turning to `O=S(=O)(c1ccc(F)c(Cl)c1)N1CCCC(Cn2ccnc2)C1` (configuration not stated), the IC50 was found to be 14 nM.

As to `COC(=O)c1ccccc1S(=O)(=O)N1CCCC(Cn2ccnc2)C1` (configuration not stated), the IC50 came to 53 nM.

On to `O=[N+]([O-])c1cccc(Cl)c1Oc1cccc(S(=O)(=O)N2CCCC(Cn3ccnc3)C2)c1` (configuration not stated), for which the IC50 turned out to be 9 nM.

As to `COc1c(C)cc(S(=O)(=O)N2CCCC(Cn3ccnc3)C2)c(C)c1C` (configuration not stated), the IC50 was 45 nM.

Turning to `COc1ccc(S(=O)(=O)N2CCCC(Cn3ccnc3)C2)cc1C(C)(C)C` (configuration not stated), the IC50 amounted to 9 nM.

With `N#Cc1ccc(S(=O)(=O)N2CCCC(Cn3ccnc3)C2)cc1` (configuration not stated), the IC50 is 36 nM.

`COc1c(C)cc(S(=O)(=O)N2CCCC(Cn3ccnc3)C2)cc1C` (configuration not stated): the IC50 was found to be 21 nM.

As to `O=S(=O)(c1ccc2nsnc2c1)N1CCCC(Cn2ccnc2)C1` (configuration not stated), the IC50 is 7 nM.

Turning to `O=S(=O)(c1ccc(OC2CCCC2)cc1)N1CCCC(Cn2ccnc2)C1` (configuration not stated), the IC50 was 14 nM.

As to `Cc1cc(F)ccc1S(=O)(=O)N1CCCC(Cn2ccnc2)C1` (configuration not stated), the IC50 came out at 48 nM.

Turning to `O=S(=O)(c1ccc2c(c1)OCCO2)N1CCCC(Cn2ccnc2)C1` (configuration not stated), the concentration for half-maximal inhibition (IC50) stood at 13 nM.

As to `O=S(=O)(c1cccc2nsnc12)N1CCCC(Cn2ccnc2)C1` (configuration not stated), the IC50 was 54 nM.

Consider `N#Cc1ccc(S(=O)(=O)N2CCCC(Cn3ccnc3)C2)c(Cl)c1` (configuration not stated), for which the IC50 turned out to be 79 nM.

As to `O=S(=O)(c1ccc(OC2CCCC2)c(F)c1)N1CCCC(Cn2ccnc2)C1` (configuration not stated), the IC50 was 22 nM.

As to `CS(=O)(=O)c1ccc(S(=O)(=O)N2CCCC(Cn3ccnc3)C2)cc1` (configuration not stated), the IC50 worked out at 48 nM.

With `Cc1cc(S(=O)(=O)N2CCCC(Cn3ccnc3)C2)ccc1F` (configuration not stated), the concentration for half-maximal inhibition (IC50) was determined as 24 nM.

Regarding `COc1ccc(S(=O)(=O)N2CCCC(Cn3ccnc3)C2)c(C)c1C` (configuration not stated), the 50% inhibitory concentration (IC50) came out at 59 nM.

Take `COc1cc([N+](=O)[O-])ccc1S(=O)(=O)N1CCCC(Cn2ccnc2)C1` (configuration not stated): the IC50 is 129 nM.

Consider `COc1ccc(S(=O)(=O)N2CCCC(Cn3ccnc3)C2)c(OC)c1` (configuration not stated), for which the IC50 stood at 131 nM.

Consider `COc1ccc(S(=O)(=O)N2CCCC(Cn3ccnc3)C2)cc1Br` (configuration not stated), for which the IC50 came out at 6 nM.

For `COc1ccc(S(=O)(=O)N2CCCC(Cn3ccnc3)C2)cc1F` (configuration not stated), the IC50 was determined as 14 nM.

As to `O=C(O)c1cc(S(=O)(=O)N2CCCC(Cn3ccnc3)C2)ccc1O` (configuration not stated), the IC50 turned out to be 339 nM.

On to `O=S(=O)(c1ccc(F)c(F)c1F)N1CCCC(Cn2ccnc2)C1` (configuration not stated), for which the IC50 amounted to 46 nM.

For `O=S(=O)(c1ccc(F)cc1)N1CCCC(Cn2ccnc2)C1` (configuration not stated), the IC50 was 51 nM.
